Source: PubChem
TRPC4 act: activators of mouse TRPC4 channel, primary screen, Fluo4 calcium, HEK293 TRPC4beta/mu-opioid cells; Short transient receptor potential channel 4 (Mus musculus), Q9QUQ5; Fluo4 calcium fluorescence; stronger effect = higher value; B-score at 10 µM; 0.49% of 310,000 active;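 active = B-score above 5 SD of library B-scores, and initial fluorescence ratio not above library mean plus 5 SD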;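 note: positive B-score marks a calcium rise read as TRPC4 activation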
Target sequence (Q9QUQ5 whole entry, looked up): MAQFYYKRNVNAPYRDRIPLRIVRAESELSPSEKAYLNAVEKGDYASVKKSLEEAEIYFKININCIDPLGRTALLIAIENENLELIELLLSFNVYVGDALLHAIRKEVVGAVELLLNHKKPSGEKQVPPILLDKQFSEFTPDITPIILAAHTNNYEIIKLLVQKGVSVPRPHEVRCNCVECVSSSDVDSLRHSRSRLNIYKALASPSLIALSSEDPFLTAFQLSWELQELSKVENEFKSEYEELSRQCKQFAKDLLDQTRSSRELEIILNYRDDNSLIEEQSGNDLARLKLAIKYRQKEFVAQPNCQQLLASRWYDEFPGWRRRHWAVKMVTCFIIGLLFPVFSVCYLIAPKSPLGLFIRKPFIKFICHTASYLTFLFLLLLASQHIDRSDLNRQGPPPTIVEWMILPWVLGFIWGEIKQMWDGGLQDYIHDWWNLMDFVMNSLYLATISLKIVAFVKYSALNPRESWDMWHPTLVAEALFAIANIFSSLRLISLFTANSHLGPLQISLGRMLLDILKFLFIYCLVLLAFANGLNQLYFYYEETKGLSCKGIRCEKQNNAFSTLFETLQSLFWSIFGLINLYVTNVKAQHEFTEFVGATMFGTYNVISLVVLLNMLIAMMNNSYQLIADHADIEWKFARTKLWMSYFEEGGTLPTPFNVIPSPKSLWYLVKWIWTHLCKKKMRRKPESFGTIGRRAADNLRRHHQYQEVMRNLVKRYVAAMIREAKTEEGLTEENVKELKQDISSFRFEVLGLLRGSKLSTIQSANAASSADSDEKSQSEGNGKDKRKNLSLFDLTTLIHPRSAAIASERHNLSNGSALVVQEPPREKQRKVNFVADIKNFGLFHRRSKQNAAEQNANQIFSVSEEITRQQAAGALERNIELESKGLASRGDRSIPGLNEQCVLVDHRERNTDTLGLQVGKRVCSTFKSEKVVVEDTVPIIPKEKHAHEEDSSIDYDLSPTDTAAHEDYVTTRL
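Assay system – TRPC4beta and mu-opioid receptor HEK293 stable cells · Measured by – Fluo4 fluorescence, kinetic · Schedule – dye loading 45 min room temperature, 110 s kinetic read · Read-out – B-scored integrated calcium fluorescence ratio · Controls – buffer and maximal DAMGO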
TRPC4 potent: positive allosteric modulators of TRPC4, primary screen, cell-based, mouse TRPC4beta, HEK293 mu-opioid, Fluo-4 calcium; Short transient receptor potential channel 4 (Mus musculus), Q9QUQ5; DAMGO EC20, Fluo-4 Ca2+ flux; stronger effect = higher value; B-score at 10 µM; 0.42% of 310,000 active;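 active = B-score of calcium response area above 5 SD of library B-scores, with initial fluorescence ratio within 5 SD of library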
Platelet DG rel: inhibitors of platelet dense granule secretion, primary screen, cell-based, MLPCN, human platelets | human platelet-rich plasma, SFLLRN dense granule ATP release, luminescence | inhibition, %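 (compounds screened at 7.5 µM in platelet-rich plasma)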 | 0.22% of 300,000 active | AID 1663, 2009;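 active = mean replicate score, as percent of positive control, at or above 50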
TRPC6 act: mouse TRPC6 channel activators, primary screen, cell-based, HEK293, membrane potential dye; HEK293-TRPC6 membrane potential dye fluorescence; stronger effect = higher value; B-score at 10 µM; 0.13% of 310,000 active;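 active = B-score of the integrated fluorescence ratio above library mean plus 3 SD, and starting fluorescence ratio within library mean plus 5 SD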;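 note: higher score means more depolarization so channel activation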
TRPC6 inhibitor: mouse TRPC6 channel inhibitors, primary screen, cell-based, HEK293, membrane potential dye. ACh-evoked depolarization; stronger effect = lower value. B-score at 10 µM. 1.1% of 310,000 active. Short transient receptor potential channel 6 (Mus musculus), Q61143. AID 2553, 2010;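 active = B-score under library mean minus 3 SD, initial fluorescence not abnormally high, positive integrated signal ratio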;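 note: B-score derived from integrated fluorescence ratio over the kinetic read; more negative B-score means stronger inhibition of depolarization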
TRPC4 block: inhibitors of mouse TRPC4 channel, primary screen, Fluo4 calcium, HEK293 TRPC4beta/mu-opioid cells; AID 2247, 2010; Short transient receptor potential channel 4 (Mus musculus), Q9QUQ5; B-score at 10 µM; 0.39% of 300,000 active; DAMGO-evoked Fluo4 calcium flux; stronger effect = lower value;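 active = B-score over 3 SD under the library average, no early fluorescence shift, positive overall ratio signal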
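Signal: kinetic Fluo4 fluorescence imaging of calcium influx. Material: stable TRPC4beta/mu-opioid receptor HEK293 cells. Probe or stimulus: DAMGO in two steps, submaximal then maximal.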
TRPC4 sel inh 2: second selectivity test of TRPC6 inhibitors: effect on mouse TRPC4; shares compounds with TRPC6 inhibitor; HEK293 TRPC4/MOR, membrane potential dye fluorescence; channel activated by saturating DAMGO dose; inhibition, % at 10 µM; 42% of 920 active; AID 2776;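 active = compounds whose fluorescence signal differed from control wells by over 3 SD, either direction, in both duplicate plates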
TRPC4 spec: mouse TRPC4 modulation by TRPC6 hits, confirmation, selectivity assay for TRPC6 inhibitor project, cell-based, HEK293 TRPC4/mu-opioid, membrane potential dye. activity change, negative = inhibition, % at 10 µM. AID 2777, 2010. shares compounds with TRPC6 inhibitor. membrane potential fluorescence. 61% of 920 active;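 active = rise or fall in signal beyond 3 SD of buffer-only wells in both replicate plates, either sign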;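 note: integrated kinetic ratio of fluorescence range over baseline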
HEK293 MPD ctr 2-1: nonspecific membrane potential effects, parental HEK293, confirmation, counter-screen for TRPC6 inhibitor project, cell-based, second counter screen | shares compounds with TRPC6 inhibitor | parental HEK293 membrane potential dye fluorescence; maximal acetylcholine challenge after compound addition | signal change vs control, % at 10 µM | 31% of 920 active;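 active = membrane potential signal moving either way by over 3 SD of the maximum-effect control, in both duplicate plates, meaning non-specific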
HEK293 MPD ctr-1: membrane potential modulation in parental HEK293, confirmation, counter-screen for TRPC6 inhibitor project, cell-based | shares compounds with TRPC6 inhibitor | parental HEK293 membrane potential dye fluorescence | membrane potential signal change, % at 10 µM | 60% of 920 active | AID 2780, 2010;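 active = membrane potential signal shifting up or down by more than 3 SD of buffer-only wells, on both duplicate plates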
HEK293 MPD ctr-2: parental HEK293 membrane potential modulation, confirmation, counter-screen for TRPC6 modulator project, cell-based | shares compounds with TRPC6 inhibitor | membrane potential dye fluorescence | membrane potential signal change, % at 10 µM | 51% of 2,400 active | AID 488924, 2010;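 active = membrane potential signal moves up or down beyond 5 SD from buffer-only wells, on both duplicate plates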
HEK293 MPD ctr 2-2: second check of TRPC6 modulator effects in parental HEK293 cells | shares compounds with TRPC6 inhibitor | AID 488926 | membrane potential dye fluorescence; after compound, maximal acetylcholine stimulation | inhibition, % at 10 µM | 14% of 2,400 active;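 active = membrane potential signal drops by more than 5 SD from the mean control signal, in both duplicate plates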
TRPC4 ctr mod: TRPC4 modulation by TRPC6 hit compounds, confirmation, selectivity assay for TRPC6 modulator project, cell-based, HEK293 TRPC4/mu-opioid, membrane potential dye, mouse; shares compounds with TRPC6 inhibitor; membrane potential fluorescence; percent change from control (negative = decrease, positive = increase), % at 10 µM; 69% of 2,400 active; AID 488927, 2010;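 active = membrane potential signal moved up or down beyond 5 SD of buffer control wells, in both duplicate plates, actives on both sides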
TRPC4/MOR inh 2: mouse TRPC4 off-target activity of TRPC6 modulators, second screen; HEK293 TRPC4/mu-opioid, membrane potential dye fluorescence; stimulated with maximal-effect DAMGO; 55% of 2,400 active; inhibition, % at 10 µM; shares compounds with TRPC6 inhibitor;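 active = drop in membrane potential signal beyond 5 SD of the control wells in both duplicate plates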;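 note: TRPC4 counter screen for TRPC6 hits run under conditions tuned for TRPC6 not TRPC4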
TRPC6 inh conf: mouse TRPC6 channel inhibitors, confirmation, HEK293 cells, membrane potential dye, duplicate | 43% of 3,300 active | inhibition, % at 10 µM | shares compounds with TRPC6 inhibitor | ACh-evoked depolarization | AID 488960, 2010;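 active = fluorescence ratio falls more than 5 SD below the full-stimulation control mean, in both duplicate runs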;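 note: integrated fluorescence ratio of peak minus minimum over baseline after agonist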
TRPC6 act confirm: mouse TRPC6 channel activators, confirmation, HEK293 cells, membrane potential dye, duplicate; activation, % at 10 µM; shares compounds with TRPC6 inhibitor; HEK293-TRPC6 membrane potential dye fluorescence, FDSS; 11% of 2,800 active;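 active = ratio signal rise beyond 5 SD above unstimulated control wells' mean, seen in both duplicate runs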
A number is an active result; n = inactive; x = no result given. Most compounds without a hit are left out; they make up all but 2.5% or so of the library.

SMILES	TRPC4 act	TRPC4 potent	Platelet DG rel	TRPC6 act	TRPC6 inhibitor	TRPC4 block	HEK293 MPD ctr-2	HEK293 MPD ctr 2-2	TRPC4 ctr mod	TRPC4/MOR inh 2	TRPC6 inh conf	TRPC6 act confirm	others
CCOC(=O)c1ccc(NC(=O)CCC2COc3ccccc3O2)cc1 (stereo unspecified)	n	n	n	20	n	n	n	n	n	n	x	136%
O=C(CNC(=O)c1ccc(Cl)cc1)NCC(F)(F)F	n	n	n	n	n	n	x	x	x	x	x	x
CC(=O)Nc1ccc(NC(=O)C2CCCN(S(=O)(=O)c3ccc(-n4cnnn4)cc3)C2)cc1 (stereo unspecified)	n	n	n	n	-6.6	n	x	x	x	x	n	n	TRPC4 sel inh 2=n;TRPC4 spec=n;HEK293 MPD ctr 2-1=n;HEK293 MPD ctr-1=n
CN(C)CCN(C(=O)c1ccc2c(c1)OCCO2)c1nc2cc3c(cc2s1)OCO3	n	n	n	n	-6.4	n	-82%	100%	-24%	92%	88%	n
Cc1ccccc1NC(=O)CSc1ccsc1[N+](=O)[O-]	n	n	n	n	n	n	x	x	x	x	x	x
COc1ccc(CNC(=O)CN(Cc2ccccc2)C(=O)CCC(=O)Nc2ccccn2)cc1	n	n	n	n	n	n	x	x	x	x	x	x
COc1cc(-c2cc[n+](C)cc2)ccc1O	n	n	n	n	-6	n	-329%	n	-53%	n	n	n
